The target in assay [1] is T1, Aldehyde dehydrogenase 1A1 (Rattus norvegicus) (UniProt P51647).
T1 sequence (whole entry): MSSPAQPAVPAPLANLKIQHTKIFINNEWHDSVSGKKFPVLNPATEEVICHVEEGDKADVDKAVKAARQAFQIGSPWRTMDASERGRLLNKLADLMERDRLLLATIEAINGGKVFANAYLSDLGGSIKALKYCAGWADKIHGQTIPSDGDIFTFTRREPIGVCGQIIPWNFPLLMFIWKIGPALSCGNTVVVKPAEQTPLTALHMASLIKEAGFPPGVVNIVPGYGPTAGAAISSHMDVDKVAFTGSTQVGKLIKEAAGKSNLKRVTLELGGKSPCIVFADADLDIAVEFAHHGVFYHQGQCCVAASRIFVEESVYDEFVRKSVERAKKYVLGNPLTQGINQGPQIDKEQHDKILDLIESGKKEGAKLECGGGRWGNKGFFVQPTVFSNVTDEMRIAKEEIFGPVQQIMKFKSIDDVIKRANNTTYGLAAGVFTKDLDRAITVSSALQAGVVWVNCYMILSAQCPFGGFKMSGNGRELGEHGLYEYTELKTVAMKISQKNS
The experiment in a line: Percent inhibition of the enzyme […] was measured in rats which are treated with phenobarbital (PB). As to conditions: concentration not given here. The procedure, abridged:
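Male Sprague–Dawley rats pretreated 8 days with 0.1% sodium phenobarbital in drinking water, then fasted overnight. They received 1.25 mmol/kg ip 2 h before sacrifice and ethanol 2.0 g/kg ip at 1 h. Liver mitochondrial low-Km aldehyde dehydrogenase activity (nmol acetaldehyde oxidized/min/mg protein, Lowry protein) was compared with saline controls as % inhibition.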

Assay [2] is filed under the species Rattus norvegicus. The experiment in a line: Blood AcH level of compound was measured in rats which are treated with phenobarbital (PB). The class given is functional. The procedure, abridged:
(§1)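 Male Sprague–Dawley rats kept 8 days on water (untreated) or 0.1% sodium phenobarbital solution (PB-treated), then fasted overnight. Test agent given at 1.25 mmol/kg ip 2 h before sacrifice, with ethanol at 2.0 g/kg ip 1 h later; saline controls. Cardiac blood was collected into 5 mM sodium azide and frozen, then acetaldehyde was read by head-space GC. Mean ± SE.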

The species named for assay [3] is Rattus norvegicus. Nature of the assay: Blood AcH level of compound was measured in rats which are untreated with phenobarbital (PB). Type of assay: functional. The procedure, abridged:
as §1

Assay [4] is filed under the species Rattus norvegicus. Nature of the assay: T/C value of compound was measured in rats which are treated with phenobarbital (PB). Type of assay: functional. The procedure, abridged: (§2)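 Rats were given water (untreated) or 0.1% sodium phenobarbital drinking solution (PB-treated) for 8 days, then fasted overnight. Agent 1.25 mmol/kg ip, then ethanol 2.0 g/kg ip 1 h later; killed 1 h after ethanol. Blood acetaldehyde by head-space GC. The value is treated/saline-control blood acetaldehyde within the same pretreatment group.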

The species entered for assay [5] is Rattus norvegicus. Nature of the assay: T/C value of compound was measured in rats which are untreated with phenobarbital (PB). The class given is functional. The procedure, abridged:
as §2

Assay [6] is filed under the species Rattus norvegicus. The experiment in a line: The enzymatic formation of propionaldehyde from compound on inhibition with rat liver microsomes in the presence of an NADPH (treated with phenobarbital (PB)). Type of assay: functional. The procedure, abridged:
(§3)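 Liver microsomes (100000g pellet, KCl-washed) from PB-treated or naive rats, equivalent to 500 mg liver per flask. Incubated 30 min at 37 °C with 3 mM compound, pH 7.4 phosphate, NADP+ 2.0 mM, glucose 6-phosphate 2.5 mM, G6PDH, MgCl2, nicotinamide, and 30 mM semicarbazide. Six flasks were pooled, acidified with HClO4, and propiolaldehyde read by head-space GC from 3–5 determinations.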
(In general: Microsomes from liver hold many membrane-bound enzymes, among them those of drug oxidation.)

Assay [7] is filed under the species Rattus norvegicus. The experiment in a line: The enzymatic formation of propionaldehyde from compound on inhibition with rat liver microsomes in the presence of an NADPH (untreated with phenobarbital (PB)). Type of assay: functional. The procedure, abridged: as §3

SMILES strings stand for the structures.

In general, inhibition refers to how much of the control response was suppressed. A low value points to a response near the control. Regarding `C#CC(OC)OC`, in assay [1], the inhibition turned out to be 44%. Moreover, the “Blood AcH” value in assay [2] turned out to be 24.1 µM; in assay [3], 10.6 µM. In addition, the T/C in assay [4] was 3.17; in assay [5] it was 0.95. For the same compound, the Propioaldehyde generated in assay [6] worked out at 0.05 µmol.
Take `C#CCOC`: the “Blood AcH” value in assay [3] was found to be 10.6 µM. Besides, the T/C in assay [4] is 1.1; in assay [5], 0.95. The Propioaldehyde generated in assay [6] amounted to 0.05 µmol.
On to `C#CCOC(C)(C)C`, for which the figures for the “Blood AcH” value in assay [2] and in assay [3] were 13.5 µM and 19.6 µM, respectively. The T/C in assay [4] came out at 1.78; in assay [5], 1.77. Further, in assay [6], the Propioaldehyde generated was 0.22 µmol.
For `C#CCN(CC#C)CC#C`, the “Blood AcH” value in assay [2] is 144 µM; in assay [3], 15.4 µM. In addition, the T/C in assay [4] is 19; in assay [5] it was 1.4. Further, the values for the Propioaldehyde generated in assay [6] and in assay [7] were 3.5 µmol and 0.25 µmol, respectively.
As for `C#CCNCc1ccccc1` [N-BENZYLPROPARGYLAMINE], the Blood AcH in assay [2] worked out at 382 µM; in assay [3], 203 µM. Also, the T/C in assay [4] stood at 50.3; in assay [5], 18.3. Besides, the Propioaldehyde generated in assay [6] stood at 1.16 µmol; in assay [7], 0.2 µmol.
Regarding `C#CCN(C)Cc1ccccc1` [PARGYLINE], the “Blood AcH” value in assay [2] amounted to 247 µM; in assay [3], 224 µM. For the same compound, the T/C in assay [4] worked out at 32.5; in assay [5] it was 20.2. Further, the Propioaldehyde generated was determined as 2.58 µmol in assay [6] and 0.61 µmol in assay [7].

The record behind these values is ChEMBL document CHEMBL1121456, “Metabolic depropargylation and its relationship to aldehyde dehydrogenase inhibition in vivo” (1980).
